A word on the Ki: it is the equilibrium dissociation constant of an inhibitor or competing ligand from its target. Higher therefore signals lower affinity.

In ChEMBL document CHEMBL1157654, “Synthesis and in vitro biological evaluation of carbon-11-labeled quinoline derivatives as new candidate PET radioligands for cannabinoid CB2 receptor imaging” (Bioorg Med Chem, 2010) one finds Activity, Ki and Ratio Ki data, which are given here for ten compounds.

The target in assay [1] is T1, Cannabinoid receptor 1 (Homo sapiens, UniProt P21554). Kind of assay: Displacement of [3H]CP-55940 from CB1 receptor at 10 uM. In general terms: Loss of bound radioactivity is the signal in a displacement assay; it reports binding, not function.
T1 sequence (P21554 whole entry): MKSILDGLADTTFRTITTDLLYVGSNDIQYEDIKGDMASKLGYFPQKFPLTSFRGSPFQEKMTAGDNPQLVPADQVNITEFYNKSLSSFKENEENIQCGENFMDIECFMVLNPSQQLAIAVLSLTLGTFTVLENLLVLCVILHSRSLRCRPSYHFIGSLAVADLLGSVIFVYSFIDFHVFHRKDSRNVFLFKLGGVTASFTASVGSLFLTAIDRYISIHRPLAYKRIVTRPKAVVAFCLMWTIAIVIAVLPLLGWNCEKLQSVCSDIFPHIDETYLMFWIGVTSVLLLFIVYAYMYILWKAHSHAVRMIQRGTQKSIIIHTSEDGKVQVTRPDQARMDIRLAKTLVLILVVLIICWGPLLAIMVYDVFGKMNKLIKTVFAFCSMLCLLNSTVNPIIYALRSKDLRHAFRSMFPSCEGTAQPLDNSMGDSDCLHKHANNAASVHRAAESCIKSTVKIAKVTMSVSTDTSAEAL
In assay [2] the target is T2, Cannabinoid receptor 2 (Homo sapiens, UniProt P34972). The assay is described as follows: Displacement of [3H]CP-55940 from CB2 receptor at 10 uM.
T2 sequence (P34972 whole entry): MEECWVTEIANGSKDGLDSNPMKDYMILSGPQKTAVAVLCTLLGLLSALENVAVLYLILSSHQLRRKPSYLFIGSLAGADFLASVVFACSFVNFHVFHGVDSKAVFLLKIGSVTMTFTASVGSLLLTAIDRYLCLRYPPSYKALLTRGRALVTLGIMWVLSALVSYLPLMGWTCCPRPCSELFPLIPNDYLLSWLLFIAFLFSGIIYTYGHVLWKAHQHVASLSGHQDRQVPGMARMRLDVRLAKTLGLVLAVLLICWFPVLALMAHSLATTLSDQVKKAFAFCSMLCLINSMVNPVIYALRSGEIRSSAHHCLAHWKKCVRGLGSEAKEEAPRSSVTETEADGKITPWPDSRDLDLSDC
Assay [3] has as its target T1, Cannabinoid receptor 1. The assay is described as follows: Displacement of [3H]CP-55940 from CB1 receptor. The method, boiled down: (§1)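 Radioligand competition binding at CB1 or CB2 with [³H]CP55940; CP55940 reference. Ki (nM) obtained from non-linear regression of competition binding isotherms (secondary assay).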
For assay [4], the target named is T2, Cannabinoid receptor 2. Kind of assay: Displacement of [3H]CP-55940 from CB2 receptor. The method, boiled down:
as §1

Assay [5] is described as follows: Selectivity ratio of Ki for CB1 receptor to Ki for CB2 receptor. The method, boiled down: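 Ratio of CB1 Ki to CB2 Ki, both from [³H]CP55940 competition binding (pH 7.4 Tris–HCl/EDTA/MgCl₂/BSA buffer) with Ki fitted by non-linear regression of competition isotherms.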

With `CCCCCOc1c(OC)ccc2cc(C(=O)NCCc3ccc(OC)cc3)c(=O)[nH]c12`, the Activity is 68.7% at Cannabinoid receptor 1 [1] and 102% on Cannabinoid receptor 2 [2]. Also, the Ki on Cannabinoid receptor 1 [3] was 0.733 µM; at Cannabinoid receptor 2 [4], 0.0279 µM. In addition, in assay [5], the Ratio Ki was determined as 26.2.
For `CCCCCOc1c(OC)ccc2cc(C(=O)NCCc3ccccc3)c(=O)[nH]c12` the same measures were 63.4%, 103%, 0.196 µM, 0.00692 µM and 28.3.
In the case of `CCCCCOc1c(OC)ccc2cc(C(=O)NCCCc3ccccc3)c(Cl)nc12`, the Activity at Cannabinoid receptor 1 [1] turned out to be 66.3%; on Cannabinoid receptor 2 [2], 59.2%. The Ki is over 10 µM on Cannabinoid receptor 1 [3] and 1.07 µM on Cannabinoid receptor 2 [4]. The Ratio Ki in assay [5] is over 9.36.
In the case of `CCCCCOc1c(OC)ccc2cc(C(=O)NCCc3ccc(Cl)cc3)c(=O)[nH]c12`, the Activity on Cannabinoid receptor 1 [1] is -9%; on Cannabinoid receptor 2 [2], 102%. Besides, the inhibitory constant (Ki) was over 10 µM at Cannabinoid receptor 1 [3] and 0.00937 µM on Cannabinoid receptor 2 [4]. The Ratio Ki in assay [5] is over 1070.
For `CCCCCOc1c(OC)ccc2cc(C(=O)NCCc3ccc(F)cc3)c(Cl)nc12` the same measures were 64.8%, 104%, 2.88 µM, 0.0238 µM and 121.
For the compound `CCCCCOc1c(OC)ccc2cc(C(=O)NCCc3ccc(Cl)cc3)c(Cl)nc12`, the Activity on Cannabinoid receptor 1 [1] worked out at 34.4%; on Cannabinoid receptor 2 [2] it was 74.1%. Further, the Ki was over 10 µM at Cannabinoid receptor 1 [3] and 1.01 µM at Cannabinoid receptor 2 [4]. Moreover, the Ratio Ki in assay [5] is over 9.92.
For `CCCCCOc1c(OC)ccc2cc(C(=O)NCCc3ccccc3)c(Cl)nc12` the same measures were 73.7%, 86.3%, over 10 µM, 0.497 µM and over 20.1.
For `CCCCCOc1c(OC)ccc2cc(C(=O)NCCc3ccc(OC)cc3)c(Cl)nc12` the same measures were 71%, 65.9%, over 10 µM, 1.33 µM and over 7.51.
On to `CCCCCOc1c(OC)ccc2cc(C(=O)NCCCc3ccccc3)c(=O)[nH]c12`, for which the figures for the Activity on Cannabinoid receptor 1 [1] and on Cannabinoid receptor 2 [2] were 51.4% and 104%, respectively. Moreover, the figures for the inhibition constant (Ki) on Cannabinoid receptor 1 [3] and at Cannabinoid receptor 2 [4] were 0.323 µM and 0.0103 µM, respectively. Moreover, the Ratio Ki in assay [5] was 31.3.
Turning to `CCCCCOc1c(OC)ccc2cc(C(=O)NCCc3ccc(F)cc3)c(=O)[nH]c12`, the values for the Activity on Cannabinoid receptor 1 [1] and on Cannabinoid receptor 2 [2] were 26.3% and 101%, respectively. Further, the Ki at Cannabinoid receptor 1 [3] is over 10 µM; at Cannabinoid receptor 2 [4] it was 0.0054 µM. The Ratio Ki in assay [5] is over 1850.
